From ChEMBL document CHEMBL3992510, “Urea Derivatives of 2-Aryl-benzothiazol-5-amines: A New Class of Potential Drugs for Human African Trypanosomiasis” (J Med Chem, 2017)

Experiments:
[1] = Selectivity index, ratio of EC50 for human HepG2 cells to EC50 for Trypanosoma brucei brucei BF427; assay type: toxicity; settings: read-out: Ratio EC50
[2] = test system: Liver; assay: Half life in mouse liver microsomes at 1.5 uM in presence of NADPH by liquid chromatography/tandem mass spectrometric analysis; assay type: ADME, microsome
[3] = Selectivity index, ratio of EC50 for human CRL8155 cells to EC50 for Trypanosoma brucei brucei BF427; assay type: toxicity; settings: read-out: Ratio EC50
[4] = test system: Trypanosoma brucei brucei; assay: Antitrypanosomal activity against Trypanosoma brucei brucei BF427 assessed as growth inhibition measured after 48 hrs by Alamar blue assay; assay type: functional; settings: BF427, 48 h
How it was run: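 Bloodstream-form parasites in HMI-9 medium are exposed to serial compound dilutions in triplicate. Viability is read with Alamar Blue at 48 h. EC50 and EC90 come from nonlinear regression. Pentamidine isethionate is the control.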

[5] = Cytotoxicity against human CRL8155 cells assessed as growth inhibition after 48 hrs by Alamar blue assay; assay type: cell-based; settings: for EC50: Homo sapiens, CRL8155, 48 h; for EC90: human, crl8155, 48 h
How it was run: (§1)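 CRL-8155 lymphoblasts or HepG2 hepatocellular carcinoma cells are exposed 48 h to serial compound dilutions in quadruplicate. Growth is read with Alamar Blue, and 50% and 90% inhibitory concentrations come from nonlinear regression. Quinacrine is the control.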

[6] = Stability in mouse liver microsomes assessed as compound remaining at 1.5 uM in presence of NADPH measured after 5 mins by liquid chromatography/tandem mass spectrometric analysis; assay type: ADME, microsome; settings: read-out: Stability
[7] = test system: HepG2; assay: Cytotoxicity against human HepG2 cells assessed as growth inhibition after 48 hrs by Alamar blue assay; assay type: cell-based; settings: for EC50: Homo sapiens, HepG2, 48 h; for EC90: human, hepg2, 48 h; how it was run: as §1
[8] = test system: Liver; assay: Half life in human liver microsomes at 1.5 uM in presence of NADPH by liquid chromatography/tandem mass spectrometric analysis; assay type: ADME, microsome
[9] = Ratio of drug level in brain to plasma in mouse at 5 mg/kg, ip administered as single dose measured at 1 hr post dose by liquid chromatography/tandem mass spectrometric analysis; assay type: ADME, organism-based
How it was run: (§2)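 Single ip dose of 5 mg/kg in 5% DMSO/7% Tween 80/3% EtOH in 0.9% saline, three mice per compound (six for one compound). At 1 h, plasma is separated by centrifugation and brain homogenized in acetonitrile. Both are quantified by LC-MS/MS, with brain corrected for 3% v/w blood. Brain/plasma ratio is reported as mean ± SEM.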

[10] = Stability in human liver microsomes assessed as compound remaining at 1.5 uM in presence of NADPH measured after 60 mins by liquid chromatography/tandem mass spectrometric analysis; assay type: ADME, microsome; settings: read-out: Stability
How it was run: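 Pooled liver microsomes (0.5 mg/mL) are preincubated 5 min at 37 °C in 0.16 M KH2PO4 with 1 mM NADPH, then test compound is added at 1.5 μM. Aliquots are quenched with 4 volumes of acetonitrile at 0, 5, 10, 15, 30 and 60 min and analyzed by LC-MS/MS. Percent remaining at 5 or 60 min is given when t1/2 is outside the 5–60 min range. Controls: testosterone, dextromethorphan.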

[11] = Drug level in mouse brain at 5 mg/kg, ip administered as single dose measured at 1 hr post dose by liquid chromatography/tandem mass spectrometric analysis; assay type: ADME, organism-based; settings: read-out: Drug uptake; how it was run: as §2
[12] = Drug level in mouse plasma at 5 mg/kg, ip administered as single dose measured at 1 hr post dose by liquid chromatography/tandem mass spectrometric analysis; assay type: ADME, organism-based; how it was run: as §2

Row | Compound | selectivity ratio [1] | t1/2 [2] [min] | selectivity ratio [3] | EC50 [4] [nM] | EC90 [4] [nM] | EC50 [5] [nM] | EC90 [5] [nM] | remaining at 5 min, 1.5 µM [6] [%] | EC50 [7] [nM] | EC90 [7] [nM] | t1/2 [8] [min] | BPR [9] | remaining at 1 h, 1.5 µM [10] [%] | concentration at 1 h [11] [µM] | concentration at 1 h [12] [µM]
1 | O=C(NCCc1nc(-c2cccc(F)c2)cs1)N1CCCC(F)(F)C1 | > 463 | < 5 | > 463 | 108 | 168 | > 50000 | > 50000 | 14 | > 50000 | > 50000 | 5.1 |  |  |  | 
2 | O=C(NCCc1nc(-c2ccccc2)cs1)c1ccccc1 |  |  |  |  |  |  |  |  |  |  |  | 0.3 |  |  | 
3 | CC(C)(Cc1csc(-c2ccccc2)n1)NC(=O)N1CCCCC1 |  | < 5 |  | 7840 | 9900 |  |  | 0 |  |  |  |  |  |  | 
4 | O=C(Nc1ccc2sc(-c3ccccc3)nc2c1)c1ccccc1 |  | 50 |  | 2380 | 7740 |  |  |  |  |  |  |  | 53 |  | 
5 | O=C(NCCc1nc(-c2ccccc2)cs1)N1CCCCC1 |  |  |  |  |  |  |  |  |  |  |  | 0.613 |  |  | 
6 | O=C(NCCc1nc(-c2cccc(F)c2)cs1)N1CCC(F)CC1 | > 1370 | < 5 | > 1370 | 36.6 | 57.5 | > 50000 | > 50000 | 5.5 | > 50000 | > 50000 | 5.6 |  |  |  | 
7 | O=C(NCCc1nc(-c2cccc(F)c2)cs1)N1CCCC(F)C1 (stereo not drawn) | > 1750 | < 5 | > 1750 | 28.5 | 55.7 | > 50000 | > 50000 | 18 | > 50000 | > 50000 | 10 |  |  |  | 
8 | Cl.S=C(NCCc1nc(-c2ccccc2)cs1)N1CCCCC1 | > 2060 | < 5 | > 2060 | 24.3 | 42.4 | > 50000 | > 50000 | 1.8 | > 50000 | > 50000 | 8.2 | 0.089 |  | 0.187 | 2
9 | S=C(NCCc1nc(-c2ccccc2)cs1)c1ccccc1 |  | < 5 |  | 1440 | 2630 |  |  | 0 |  |  |  |  |  |  | 
10 | O=C(Nc1ccc2sc(-c3ccc(F)c(F)c3)nc2c1)N1CCC(F)(F)C1 | > 54 |  | > 54 | 934 | 1660 | > 50000 | > 50000 |  | > 50000 | > 50000 |  | 7.92 |  | 21.7 | 2.81
11 | O=C(Nc1ccc2sc(-c3ccccc3)nc2c1)N1CCCCC1 | > 137 | 17 | > 137 | 366 | 809 | > 50000 | > 50000 |  | > 50000 | > 50000 |  |  | 62 |  | 
12 | O=C(Nc1ccc2sc(-c3ccccc3)nc2c1)N1CCCC1 | > 154 | 18 | > 154 | 325 | 817 | > 50000 | > 50000 |  | > 50000 | > 50000 | 30 |  |  | 4.24 | 3.4
13 | O=C(NCCc1nc(-c2cccc(F)c2)cs1)N1CCC(F)(F)CC1 | > 305 | < 5 | > 305 | 164 | 230 | > 50000 | > 50000 | 20 | > 50000 | > 50000 | 5.8 |  |  |  | 
14 | CC(C)(CNC(=O)N1CCCCC1)c1nc(-c2ccccc2)cs1 |  | < 5 |  | 1300 | 2400 |  |  | 0 |  |  |  |  |  |  | 
15 | O=C(Nc1ccc2oc(-c3ccccc3)nc2c1)N1CCCCC1 |  | 11 |  | 2800 | 9300 |  |  |  |  |  |  |  | 77 |  | 
